We go through 2 compounds from ChEMBL document CHEMBL1649123, “Erythromycin- and chloramphenicol-induced ribosomal assembly defects are secondary effects of protein synthesis inhibition” (2009).

SMILES strings stand for the structures. ≈ marks a conversion by molar mass, not a printed value. Calls of active or inactive are those of the source. The calls are words filed in the database; no cut-off is given here.

Assay [1] relates to Escherichia coli. Nature of the assay: Inhibition of ribosomal subunit assembly in Escherichia coli assessed as retardation of 16S rRNA processing at 100 ug/ml after 1 hr by primer extension analysis at 37 degC. It is filed as functional, organism-based. The procedure, abridged: (§1)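 Ribosomes from MG1655 drug-treated in 2× YT (1 h at 37°C or 2 h at 25°C from A600 0.2) were separated on 10–25% sucrose gradients. RNA was isolated from fractions by isopropanol precipitation and guanidinium thiocyanate/silica binding. 5′ ends of 23S and 16S rRNA were mapped by reverse transcription from specific primers, alongside sequencing lanes.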

Assay [2] concerns Escherichia coli. Briefly: Inhibition of ribosomal subunit assembly in Escherichia coli assessed as reduction in mature 23S rRNA at 7 ug/ml. It is filed as functional.
In assay [3] the test system is Escherichia coli. Nature of the assay: Inhibition of small ribosomal subunit assembly in Escherichia coli assessed as accumulation of 16S rRNA at 7 ug/ml after 2 hrs by sucrose gradient fractionation at 25 degC. It is filed as functional, organism-based. The gist of the method: (§2)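 MG1655 grown in 2× YT at 25 or 37°C to A600 0.2, then drug added (final concentration as per line). Incubated 2 h at 25°C or 1 h at 37°C. Freeze-thaw lysis used lysozyme and DNase I. Lysate was run on a 10–25% sucrose gradient in buffer D, pH 8, for 13.5 h at 4°C. Fraction RNA was dot-blotted with 32P-labelled 16S/23S oligonucleotide probes, loading 0.2 pmol 50S-fraction 23S RNA.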

Assay [4] deals with Escherichia coli. Briefly: Inhibition of ribosomal subunit assembly in Escherichia coli assessed as retardation of 16S rRNA processing at 100 ug/ml after 2 hrs by primer extension analysis at 25 degC. It is filed as functional, organism-based. The gist of the method:
as §1

Assay [5] deals with Escherichia coli. Briefly: Inhibition of ribosomal subunit assembly in Escherichia coli assessed as retardation of 16S rRNA processing at 7 ug/ml after 1 hr by primer extension analysis at 37 degC. It is filed as functional, organism-based. The gist of the method: as §1
Assay [6] has as its system Escherichia coli. Nature of the assay: Inhibition of ribosomal subunit assembly in Escherichia coli assessed as retardation of 16S rRNA processing at 7 ug/ml after 2 hrs by primer extension analysis at 25 degC. It is filed as functional, organism-based. The procedure, abridged:
as §1

In assay [7] the test system is Escherichia coli. Nature of the assay: Inhibition of ribosomal subunit assembly in Escherichia coli assessed as accumulation of partially processed 23S rRNA in 30S, 40S and 50S fractions at 100 ug/ml after 1 hr by primer extension analysis at 37 degC. In kind it is functional, organism-based. The gist of the method:
as §1

For assay [8], the system named is Escherichia coli. Nature of the assay: Inhibition of small ribosomal subunit assembly in Escherichia coli assessed as accumulation of 16S rRNA at 7 ug/ml after 1 hr by sucrose gradient fractionation at 37 degC. It is filed as functional, organism-based. The procedure, abridged:
as §2

Assay [9] has as its system Escherichia coli. Briefly: Inhibition of ribosomal subunit assembly in Escherichia coli assessed as accumulation of partially processed 23S rRNA in 30S, 40S and 50S fractions at 7 ug/ml after 1 hr by primer extension analysis at 37 degC. It is filed as functional, organism-based. The procedure, abridged: as §1
In assay [10] the test system is Escherichia coli. Nature of the assay: Inhibition of large ribosomal subunit assembly in Escherichia coli assessed as accumulation of 23S rRNA in 70S and 50S fractions at 7 ug/ml after 2 hrs by sucrose gradient fractionation at 25 degC. In kind it is functional, organism-based. The procedure, abridged:
as §2

Assay [11] deals with Escherichia coli. Briefly: Inhibition of large ribosomal subunit assembly in Escherichia coli assessed as accumulation of 23S rRNA in 40S fraction at 7 ug/ml after 2 hrs by sucrose gradient fractionation at 25 degC. In kind it is functional, organism-based. The gist of the method:
as §2

In assay [12] the test system is Escherichia coli. Nature of the assay: Inhibition of ribosomal subunit assembly in Escherichia coli assessed as accumulation of assembly-deffective particles between 50S and 20S regions after 60 mins by sucrose gradient fractionation. In kind it is functional, organism-based. The procedure, abridged:
(§3)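 Cells grown at 37°C in tryptone/yeast extract/NaCl to A600 0.2, then exposed to erythromycin (final 100 μg/ml) or chloramphenicol (final 7 μg/ml). After 5, 10 or 60 min, pulsed 5 min with [3H]uridine, 2 μCi per 50 ml; some samples chased 5 min with rifampin, final 500 μg/ml. Sucrose gradients cut into 40 fractions; TCA-precipitable radioactivity counted by scintillation.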

For assay [13], the system named is Escherichia coli. Briefly: Inhibition of ribosomal subunit assembly in Escherichia coli assessed as accumulation of partially processed 23S rRNA in 30S, 40S and 50S fractions at 100 ug/ml after 2 hrs by primer extension analysis at 25 degC. In kind it is functional, organism-based. The procedure, abridged: as §1
The subject of assay [14] is Escherichia coli. Nature of the assay: Inhibition of ribosomal subunit assembly in Escherichia coli assessed as accumulation of partially processed 23S rRNA in 30S, 40S and 50S fractions at 7 ug/ml after 2 hrs by primer extension analysis at 25 degC. It is filed as functional, organism-based. The procedure, abridged:
as §1

The test system of assay [15] is Escherichia coli. Briefly: Inhibition of large ribosomal subunit assembly in Escherichia coli assessed as accumulation of 23S rRNA in 40S fraction at 7 ug/ml after 1 hr by sucrose gradient fractionation at 37 degC. In kind it is functional, organism-based. The gist of the method:
as §2

The subject of assay [16] is Escherichia coli. Nature of the assay: Inhibition of large ribosomal subunit assembly in Escherichia coli assessed as accumulation of 23S rRNA in 70S and 50S fractions at 7 ug/ml after 1 hr by sucrose gradient fractionation at 37 degC. It is filed as functional, organism-based. The gist of the method: as §2
Assay [17] relates to Escherichia coli. Nature of the assay: Antimicrobial activity against Escherichia coli at 7 ug/ml after 8 hrs. It is filed as functional. The procedure, abridged:
(§4)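 E. coli MG1655 culture growth followed by optical density over 8 h, with the drug-treated culture expressed relative to an untreated control culture.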

Assay [18] concerns Escherichia coli. Briefly: Inhibition of ribosomal subunit assembly in Escherichia coli assessed as accumulation of assembly-deffective particles between 50S and 20S regions after 10 mins by sucrose gradient fractionation. In kind it is functional, organism-based. The procedure, abridged: as §3
Assay [19] has as its system Staphylococcus aureus. Briefly: Antimicrobial activity against Staphylococcus aureus UCN14 with A2058T mutation in rrl allele. It is filed as functional. The gist of the method: (§5)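 Clinical S. aureus isolates carrying rRNA operon mutations: UCN14 has A2058T in 4 of 5 rrl alleles, UCN17 has A2058G in 4 of 6, and UCN18 has A2059G in 3 of 5. MIC was determined for erythromycin by microbroth dilution in 96-well plates.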

Assay [20] deals with Escherichia coli. Nature of the assay: Inhibition of large ribosomal subunit assembly in Escherichia coli assessed as accumulation of 23S rRNA in 40S fraction at 100 ug/ml after 2 hrs by sucrose gradient fractionation at 25 degC. It is filed as functional, organism-based. The gist of the method:
as §2

In assay [21] the test system is Escherichia coli. Briefly: Inhibition of ribosomal subunit assembly in Escherichia coli assessed as reduction in mature 23S rRNA at 100 ug/ml. It is filed as functional.
For assay [22], the system named is Escherichia coli. Briefly: Inhibition of large ribosomal subunit assembly in Escherichia coli assessed as accumulation of 23S rRNA in 40S fraction at 100 ug/ml after 1 hr by sucrose gradient fractionation at 37 degC. In kind it is functional, organism-based. The procedure, abridged: as §2
For assay [23], the system named is Escherichia coli. Briefly: Inhibition of small ribosomal subunit assembly in Escherichia coli assessed as accumulation of 16S rRNA at 100 ug/ml after 1 hr by sucrose gradient fractionation at 37 degC. It is filed as functional, organism-based. The procedure, abridged:
as §2

For assay [24], the system named is Staphylococcus aureus. Briefly: Antimicrobial activity against Staphylococcus aureus UCN17 with A2058G mutation in rrl allele. It is filed as functional. The gist of the method:
as §5

Assay [25] has as its system Escherichia coli. Nature of the assay: Inhibition of large ribosomal subunit assembly in Escherichia coli assessed as accumulation of 23S rRNA in 70S and 50S fractions at 100 ug/ml after 1 hr by sucrose gradient fractionation at 37 degC. It is filed as functional, organism-based. The procedure, abridged: as §2
The test system of assay [26] is Escherichia coli. Nature of the assay: Antimicrobial activity against Escherichia coli at 100 ug/ml after 8 hrs. In kind it is functional. The procedure, abridged: as §4
Assay [27] concerns Escherichia coli. Briefly: Inhibition of ribosomal subunit assembly in Escherichia coli assessed as reduction in mature 23S rRNA at 7 ug/ml in presence of E-peptide. It is filed as functional.
Assay [28] concerns Escherichia coli. Nature of the assay: Inhibition of large ribosomal subunit assembly in Escherichia coli assessed as accumulation of 23S rRNA in 70S and 50S fractions at 100 ug/ml after 2 hrs by sucrose gradient fractionation at 25 degC. In kind it is functional, organism-based. The gist of the method:
as §2

Assay [29] has as its system Escherichia coli. Nature of the assay: Inhibition of small ribosomal subunit assembly in Escherichia coli assessed as accumulation of 16S rRNA at 100 ug/ml after 2 hrs by sucrose gradient fractionation at 25 degC. It is filed as functional, organism-based. The gist of the method: as §2
For assay [30], the system named is Staphylococcus aureus. Briefly: Antimicrobial activity against Staphylococcus aureus UCN18 with A2059G mutation in rrl allele. It is filed as functional. The procedure, abridged:
as §5

In the case of `O=C(N[C@H](CO)[C@H](O)c1ccc([N+](=O)[O-])cc1)C(Cl)Cl` [CHLORAMPHENICOL], the inhibition entry in [1], in assay [3], in [4], in [5], in [6] and in assay [7] was “Active” in each case. In addition, the inhibition result in assay [8], in assay [9], in assay [10], in assay [11], in assay [12] and in assay [13] was “Active” throughout. Moreover, the inhibition result in assay [14], in assay [15], in [16] and in [18] was “Active” throughout. Also, the inhibition (as a rule, the percentage by which the read-out fell short of the control) at 7 µg/mL in [2] is 50%. In addition, the Activity in assay [17] is given as 70%.
Regarding `CC[C@H]1OC(=O)[C@H](C)[C@@H](O[C@H]2C[C@@](C)(OC)[C@@H](O)[C@H](C)O2)[C@H](C)[C@@H](O[C@@H]2O[C@H](C)C[C@H](N(C)C)[C@H]2O)[C@](C)(O)C[C@@H](C)C(=O)[C@H](C)[C@@H](O)[C@]1(C)O` [ERYTHROMYCIN], the MIC in [19], in assay [24] and in assay [30] was 512 µg/mL (≈ 698 µM) each time. Moreover, the inhibition result in [1], in assay [20], in [23], in [4], in assay [5] and in assay [6] was “Active” each time. Further, the inhibition result in assay [7], in assay [25], in assay [28], in [9], in [29] and in [12] was “Active” each time. In addition, the inhibition entry in [13], in assay [14] and in assay [18] was “Active” each time. Besides, the inhibition at 100 µg/mL in assay [21] was determined as 30%. The outcome in assay [22] was Active. This compound gave an Activity in [26] of 70%. Moreover, in assay [27], the inhibition at 7 µg/mL is 60%.
